{"data": "Measured values collected from several papers", "observed": "metabolic stability", "host": "human", "note": "Lines come from different studies, so protocols differ."}
{"Compound": "C[C@]12CC[C@H]3[C@@H](CCC4=CC(=O)CC[C@@]43C)[C@@H]1CC[C@@H]2O", "test system": "liver microsomes", "setting": "10 µM, pH 7.4", "half-life [min]": 19.3}
{"Compound": "CNC(C)Cc1ccc2nsnc2c1 (stereo not drawn)", "test system": "liver microsomes", "setting": "0.5 µM", "half-life [min]": 53}
{"Compound": "C[C@]12CC[C@H]3[C@@H](CCC4=CC(=O)CC[C@@]43C)[C@@H]1CC[C@@H]2O", "test system": "hepatocytes", "setting": "1 µM", "half-life [min]": 6.51}
{"Compound": "CNC(C)Cc1ccc2nonc2c1 (stereo not drawn)", "test system": "liver microsomes", "setting": "0.5 µM", "half-life [min]": "> 150"}
{"Compound": "COc1ccc([C@@]23Oc4cc(OC)cc(OC)c4[C@@]24N=C(C2CC2)N[C@@]4(O)[C@H](C(=O)N(C)OC)[C@H]3c2ccccc2)cc1", "test system": "liver microsomes", "setting": "1 µM, pH 7.4", "half-life [min]": 18.3}
{"Compound": "CC[C@H](C)[C@H](NC(=O)[C@H](CC(=O)O)NC(=O)[C@H](CS)NC(=O)[C@H](CCCCN)NC(=O)[C@H](CS)NC(=O)[C@H](CCSC)NC(=O)[C@@H]1CCCN1C(=O)[C@H](CCC(N)=O)NC(=O)[C@@H]1CCCN1C(=O)[C@H](CCCNC(=N)N)NC(=O)[C@H](CCCNC(=N)N)NC(=O)[C@H](CCCNC(=N)N)NC(=O)[C@H](CCCNC(=N)N)NC(=O)[C@H](CCC(N)=O)NC(=O)[C@H](CCCNC(=N)N)NC(=O)[C@H](CCCNC(=N)N)NC(=O)[C@H](CCCCN)NC(=O)[C@H](CCCCN)NC(=O)[C@H](CCCNC(=N)N)NC(=O)CN)C(=O)N[C@@H](CC(C)C)C(=O)N[C@@H](CCCCN)C(=O)N[C@@H](C)C(=O)O", "test system": "liver microsomes", "setting": "1 µM", "half-life [min]": 6}
{"Compound": "CONC(=O)[C@H]1[C@@H](O)[C@@]2(O)c3c(OC)cc(OC)cc3O[C@@]2(c2ccc(OC)cc2)[C@@H]1c1ccccc1", "test system": "liver microsomes", "half-life [min]": 120}
{"Compound": "CC(C)C[C@H](NC(=O)[C@H](Cc1ccccc1)NC(=O)[C@H](Cc1ccccc1)NC(=O)Cc1ccc(-c2ccccc2)cc1)C(=O)N[C@@H](CCCCN)C(=O)N[C@@H](CCCNC(=N)N)C(=O)N[C@H](C(=O)N[C@@H](Cc1c[nH]c2ccccc12)C(=O)N[C@@H](CCCCN)C(=O)N[C@@H](CCCNC(=N)N)C(=O)O)C(C)C", "test system": "liver microsomes", "setting": "1 µM", "half-life [min]": 22.8}
{"Compound": "C[C@]12CC[C@H]3[C@@H](CC=C4CC(O)CC[C@@]43CO)[C@@H]1CCC2O (stereo partly drawn)", "test system": "liver microsomes", "half-life [min]": 73.6}
